Assay [1] addresses Cyclin-dependent kinase 2 (Homo sapiens) (UniProt P24941). The assay is described as follows: Inhibition of CDK2 Lys2 labeling site in human A-375 cells at 5 uM by KiNativ Profiling analysis relative to control. Type of assay: cell-based.
The target of assay [2] is Serine/threonine-protein kinase 38 (Homo sapiens) (UniProt Q15208). The assay can be described thus: Inhibition of NDR1 ACT labeling site in human A-375 cells at 5 uM by KiNativ Profiling analysis relative to control. It is filed as cell-based.
Serine/threonine-protein kinase 38 (Homo sapiens), sequence (Q15208 2-465 limits assumed): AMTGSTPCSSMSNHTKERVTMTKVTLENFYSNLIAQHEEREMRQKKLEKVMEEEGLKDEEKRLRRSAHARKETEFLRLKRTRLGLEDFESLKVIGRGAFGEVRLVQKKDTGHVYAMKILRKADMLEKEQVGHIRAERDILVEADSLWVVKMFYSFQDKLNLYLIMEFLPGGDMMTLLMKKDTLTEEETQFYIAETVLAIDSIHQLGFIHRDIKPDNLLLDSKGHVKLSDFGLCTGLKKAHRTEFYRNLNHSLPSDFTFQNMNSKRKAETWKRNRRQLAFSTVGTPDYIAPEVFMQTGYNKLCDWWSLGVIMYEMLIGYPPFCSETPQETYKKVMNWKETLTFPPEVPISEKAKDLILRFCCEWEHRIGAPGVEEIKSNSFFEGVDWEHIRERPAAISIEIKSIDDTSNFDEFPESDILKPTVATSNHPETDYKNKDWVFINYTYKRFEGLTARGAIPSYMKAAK
Assay [3] concerns the target Myosin-IIIa (Homo sapiens) (UniProt Q8NEV4). The assay can be described thus: Inhibition of MYO3A (unknown origin) at 1 uM by Ambit Kinomescan binding assay relative to control. The method, boiled down:
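In vitro ATP-site competition binding assay against a panel of over 420 kinases (KinomeScan), with compound tested at 10 or 1 μM.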

In assay [4] the target is Ribosomal protein S6 kinase alpha-5 (Homo sapiens) (UniProt O75582). The assay can be described thus: Inhibition of N-terminal RPS6KA5 kinase domain 1 (unknown origin) at 10 uM by Ambit Kinomescan binding assay relative to control.
Assay [5] concerns the target T1, Serine/threonine-protein kinase Nek1 (Homo sapiens) (UniProt Q96PY6).
T1 sequence (whole entry): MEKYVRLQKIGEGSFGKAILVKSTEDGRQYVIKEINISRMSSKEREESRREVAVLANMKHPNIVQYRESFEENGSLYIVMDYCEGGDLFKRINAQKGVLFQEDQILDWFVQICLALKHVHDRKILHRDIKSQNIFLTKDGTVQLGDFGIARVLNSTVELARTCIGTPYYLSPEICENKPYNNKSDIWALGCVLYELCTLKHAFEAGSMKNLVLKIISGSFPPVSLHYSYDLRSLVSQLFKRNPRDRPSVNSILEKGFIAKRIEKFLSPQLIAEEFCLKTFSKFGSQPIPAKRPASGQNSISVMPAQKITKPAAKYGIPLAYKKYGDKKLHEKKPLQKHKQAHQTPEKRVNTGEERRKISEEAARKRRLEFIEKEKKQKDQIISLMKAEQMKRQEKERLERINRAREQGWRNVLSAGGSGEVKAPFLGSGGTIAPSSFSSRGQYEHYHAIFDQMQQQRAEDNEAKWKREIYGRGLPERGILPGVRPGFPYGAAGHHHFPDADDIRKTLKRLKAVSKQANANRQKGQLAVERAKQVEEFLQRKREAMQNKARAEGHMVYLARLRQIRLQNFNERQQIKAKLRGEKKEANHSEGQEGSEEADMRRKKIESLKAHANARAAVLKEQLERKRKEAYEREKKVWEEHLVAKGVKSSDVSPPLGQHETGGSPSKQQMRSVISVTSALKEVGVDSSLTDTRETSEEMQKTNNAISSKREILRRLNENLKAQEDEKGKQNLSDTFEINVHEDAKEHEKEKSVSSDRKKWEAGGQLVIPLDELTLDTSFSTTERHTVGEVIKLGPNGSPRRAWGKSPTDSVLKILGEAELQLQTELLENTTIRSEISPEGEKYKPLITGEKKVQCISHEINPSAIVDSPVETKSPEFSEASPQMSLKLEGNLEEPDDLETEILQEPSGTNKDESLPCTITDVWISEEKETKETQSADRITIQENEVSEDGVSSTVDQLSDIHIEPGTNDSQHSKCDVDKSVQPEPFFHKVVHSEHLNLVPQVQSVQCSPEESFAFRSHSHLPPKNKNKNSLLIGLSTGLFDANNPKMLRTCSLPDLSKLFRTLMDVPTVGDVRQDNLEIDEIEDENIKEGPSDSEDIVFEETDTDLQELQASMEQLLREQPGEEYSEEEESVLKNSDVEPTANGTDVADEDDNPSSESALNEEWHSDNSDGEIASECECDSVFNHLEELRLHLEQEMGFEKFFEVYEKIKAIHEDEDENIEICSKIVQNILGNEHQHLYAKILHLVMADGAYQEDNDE
The assay can be described thus: Inhibition of NEK1 Lys2 labeling site in human A-375 cells at 0.05 uM by KiNativ Profiling analysis relative to control. It is filed as cell-based.

Assay [6] has as its system eIF-2-alpha kinase GCN2 (Homo sapiens), Q9P2K8 [S808G]. The assay is described as follows: Inhibition of GCN2 kinase domain S808G mutant (unknown origin) at 10 uM by Ambit Kinomescan binding assay.
Assay [7] deals with T2, Inhibitor of nuclear factor kappa-B kinase subunit epsilon (Homo sapiens) (UniProt Q14164).
T2 sequence (whole entry): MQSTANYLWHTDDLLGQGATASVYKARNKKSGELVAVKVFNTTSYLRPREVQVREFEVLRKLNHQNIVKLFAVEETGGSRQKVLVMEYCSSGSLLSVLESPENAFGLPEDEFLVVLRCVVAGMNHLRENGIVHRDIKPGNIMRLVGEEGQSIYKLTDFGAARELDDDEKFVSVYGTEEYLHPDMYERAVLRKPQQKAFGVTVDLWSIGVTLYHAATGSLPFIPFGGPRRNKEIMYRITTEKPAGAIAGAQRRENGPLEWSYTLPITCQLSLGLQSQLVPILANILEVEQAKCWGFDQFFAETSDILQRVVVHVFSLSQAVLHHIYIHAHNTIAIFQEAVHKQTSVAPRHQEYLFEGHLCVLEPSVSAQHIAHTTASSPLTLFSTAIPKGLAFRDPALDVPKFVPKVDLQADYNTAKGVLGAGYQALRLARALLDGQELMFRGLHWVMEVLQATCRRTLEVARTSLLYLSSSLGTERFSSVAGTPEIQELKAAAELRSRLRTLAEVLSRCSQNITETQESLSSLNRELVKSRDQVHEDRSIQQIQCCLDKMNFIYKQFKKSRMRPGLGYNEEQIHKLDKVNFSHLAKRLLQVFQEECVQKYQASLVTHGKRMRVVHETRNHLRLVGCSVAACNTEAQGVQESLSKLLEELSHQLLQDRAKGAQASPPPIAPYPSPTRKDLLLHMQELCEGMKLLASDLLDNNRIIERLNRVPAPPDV
The assay can be described thus: Inhibition of IKKe K2 labeling site in human Huh-7 cells at 1 uM by KiNativ Profiling analysis relative to control. Type of assay: cell-based.

For assay [8], the target named is Interferon-induced, double-stranded RNA-activated protein kinase (Homo sapiens) (UniProt P19525). The assay can be described thus: Inhibition of PRKR (unknown origin) at 10 uM by Ambit Kinomescan binding assay.
Interferon-induced, double-stranded RNA-activated protein kinase (Homo sapiens), sequence (P19525 whole entry): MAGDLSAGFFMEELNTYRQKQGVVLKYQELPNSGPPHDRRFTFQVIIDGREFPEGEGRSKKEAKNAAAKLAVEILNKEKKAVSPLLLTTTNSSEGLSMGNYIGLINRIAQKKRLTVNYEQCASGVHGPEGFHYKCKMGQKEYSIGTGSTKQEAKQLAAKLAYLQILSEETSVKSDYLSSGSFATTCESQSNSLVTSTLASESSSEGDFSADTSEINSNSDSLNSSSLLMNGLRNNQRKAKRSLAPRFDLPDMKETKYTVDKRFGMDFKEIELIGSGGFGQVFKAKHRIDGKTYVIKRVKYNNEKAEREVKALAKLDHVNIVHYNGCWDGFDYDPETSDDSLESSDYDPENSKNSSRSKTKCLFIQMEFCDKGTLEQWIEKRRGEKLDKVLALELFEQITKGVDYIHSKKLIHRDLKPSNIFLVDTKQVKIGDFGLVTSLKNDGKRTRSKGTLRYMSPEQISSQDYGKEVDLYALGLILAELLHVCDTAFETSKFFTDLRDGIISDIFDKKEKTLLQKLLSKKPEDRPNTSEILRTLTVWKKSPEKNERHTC
For assay [9], the target named is Cyclin-dependent kinase 8/19 (Homo sapiens) (UniProt P49336+Q9BWU1). The assay is described as follows: Inhibition of CDK8/11 K2 labeling site in human Huh-7 cells at 10 uM by KiNativ Profiling analysis relative to control. Type of assay: cell-based.
The target of assay [10] is Serine/threonine-protein kinase 25 (Homo sapiens) (UniProt O00506). The assay can be described thus: Inhibition of YSK1 ATP labeling site in human Huh-7 cells at 10 uM by KiNativ Profiling analysis relative to control. Type of assay: cell-based.
Serine/threonine-protein kinase 25 (Homo sapiens), sequence (O00506 whole entry, looked up): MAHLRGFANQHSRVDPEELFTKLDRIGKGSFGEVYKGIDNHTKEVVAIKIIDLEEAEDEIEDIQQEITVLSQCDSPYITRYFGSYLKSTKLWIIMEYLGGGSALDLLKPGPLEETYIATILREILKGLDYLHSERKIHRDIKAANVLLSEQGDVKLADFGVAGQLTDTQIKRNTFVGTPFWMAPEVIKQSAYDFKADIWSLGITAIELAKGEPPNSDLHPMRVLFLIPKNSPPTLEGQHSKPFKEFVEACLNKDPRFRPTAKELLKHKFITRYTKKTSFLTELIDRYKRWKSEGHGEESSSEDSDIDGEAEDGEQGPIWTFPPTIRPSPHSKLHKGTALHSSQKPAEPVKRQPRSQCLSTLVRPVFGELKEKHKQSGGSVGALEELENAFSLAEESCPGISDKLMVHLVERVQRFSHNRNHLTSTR

For two compounds, inhibition results are on record in ChEMBL document CHEMBL5696442, “Discovery of type II inhibitors of TGFβ-activated kinase 1 (TAK1) and mitogen-activated protein kinase kinase kinase kinase 2 (MAP4K2)” (J Med Chem, 2015).

Activity calls are given as the source filed them. The calls are words filed in the database; no cut-off is given here.

eIF-2-alpha kinase GCN2 (Homo sapiens), Q9P2K8 [S808G], sequence (Q9P2K8 whole entry S808G, the tested form may be a part): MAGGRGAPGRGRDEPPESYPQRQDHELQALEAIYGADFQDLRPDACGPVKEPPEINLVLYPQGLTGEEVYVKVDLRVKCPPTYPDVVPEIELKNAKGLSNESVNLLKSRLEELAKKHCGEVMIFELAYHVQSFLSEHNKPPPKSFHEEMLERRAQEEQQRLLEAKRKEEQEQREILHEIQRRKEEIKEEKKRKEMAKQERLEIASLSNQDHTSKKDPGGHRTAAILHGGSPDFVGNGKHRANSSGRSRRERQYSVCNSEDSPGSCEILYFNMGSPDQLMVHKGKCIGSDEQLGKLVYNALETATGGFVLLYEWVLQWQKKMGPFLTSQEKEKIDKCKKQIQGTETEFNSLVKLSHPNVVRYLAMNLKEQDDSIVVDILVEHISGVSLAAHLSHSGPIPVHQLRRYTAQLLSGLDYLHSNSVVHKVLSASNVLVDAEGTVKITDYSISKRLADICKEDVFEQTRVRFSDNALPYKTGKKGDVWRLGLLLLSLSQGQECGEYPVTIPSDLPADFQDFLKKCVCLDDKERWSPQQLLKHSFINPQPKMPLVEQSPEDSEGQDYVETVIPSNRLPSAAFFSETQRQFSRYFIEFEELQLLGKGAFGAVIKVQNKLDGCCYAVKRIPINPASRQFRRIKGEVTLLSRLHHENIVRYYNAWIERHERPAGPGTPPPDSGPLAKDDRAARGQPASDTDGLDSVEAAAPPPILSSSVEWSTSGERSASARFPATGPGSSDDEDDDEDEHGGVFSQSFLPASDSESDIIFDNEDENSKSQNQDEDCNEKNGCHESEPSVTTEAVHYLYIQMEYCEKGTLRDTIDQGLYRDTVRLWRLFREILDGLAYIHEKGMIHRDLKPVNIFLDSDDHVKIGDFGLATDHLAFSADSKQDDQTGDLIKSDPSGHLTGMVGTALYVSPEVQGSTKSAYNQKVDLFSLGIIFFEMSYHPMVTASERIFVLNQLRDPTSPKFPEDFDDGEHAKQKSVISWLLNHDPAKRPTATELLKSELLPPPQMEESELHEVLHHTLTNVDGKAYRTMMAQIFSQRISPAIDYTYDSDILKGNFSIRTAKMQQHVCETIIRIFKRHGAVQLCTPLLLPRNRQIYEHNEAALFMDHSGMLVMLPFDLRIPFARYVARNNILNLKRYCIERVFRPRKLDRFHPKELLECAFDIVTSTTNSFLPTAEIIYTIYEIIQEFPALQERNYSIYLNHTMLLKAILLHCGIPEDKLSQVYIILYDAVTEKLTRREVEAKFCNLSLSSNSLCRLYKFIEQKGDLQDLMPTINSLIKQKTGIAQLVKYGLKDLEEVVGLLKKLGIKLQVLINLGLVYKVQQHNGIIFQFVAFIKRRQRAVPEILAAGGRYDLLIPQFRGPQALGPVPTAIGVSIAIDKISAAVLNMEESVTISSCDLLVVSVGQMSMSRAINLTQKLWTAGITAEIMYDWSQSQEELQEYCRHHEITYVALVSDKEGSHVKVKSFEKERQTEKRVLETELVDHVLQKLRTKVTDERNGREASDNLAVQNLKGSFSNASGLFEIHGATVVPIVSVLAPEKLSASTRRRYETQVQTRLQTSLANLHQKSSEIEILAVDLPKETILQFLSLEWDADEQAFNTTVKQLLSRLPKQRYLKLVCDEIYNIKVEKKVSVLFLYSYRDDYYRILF
Myosin-IIIa (Homo sapiens), sequence (Q8NEV4 whole entry): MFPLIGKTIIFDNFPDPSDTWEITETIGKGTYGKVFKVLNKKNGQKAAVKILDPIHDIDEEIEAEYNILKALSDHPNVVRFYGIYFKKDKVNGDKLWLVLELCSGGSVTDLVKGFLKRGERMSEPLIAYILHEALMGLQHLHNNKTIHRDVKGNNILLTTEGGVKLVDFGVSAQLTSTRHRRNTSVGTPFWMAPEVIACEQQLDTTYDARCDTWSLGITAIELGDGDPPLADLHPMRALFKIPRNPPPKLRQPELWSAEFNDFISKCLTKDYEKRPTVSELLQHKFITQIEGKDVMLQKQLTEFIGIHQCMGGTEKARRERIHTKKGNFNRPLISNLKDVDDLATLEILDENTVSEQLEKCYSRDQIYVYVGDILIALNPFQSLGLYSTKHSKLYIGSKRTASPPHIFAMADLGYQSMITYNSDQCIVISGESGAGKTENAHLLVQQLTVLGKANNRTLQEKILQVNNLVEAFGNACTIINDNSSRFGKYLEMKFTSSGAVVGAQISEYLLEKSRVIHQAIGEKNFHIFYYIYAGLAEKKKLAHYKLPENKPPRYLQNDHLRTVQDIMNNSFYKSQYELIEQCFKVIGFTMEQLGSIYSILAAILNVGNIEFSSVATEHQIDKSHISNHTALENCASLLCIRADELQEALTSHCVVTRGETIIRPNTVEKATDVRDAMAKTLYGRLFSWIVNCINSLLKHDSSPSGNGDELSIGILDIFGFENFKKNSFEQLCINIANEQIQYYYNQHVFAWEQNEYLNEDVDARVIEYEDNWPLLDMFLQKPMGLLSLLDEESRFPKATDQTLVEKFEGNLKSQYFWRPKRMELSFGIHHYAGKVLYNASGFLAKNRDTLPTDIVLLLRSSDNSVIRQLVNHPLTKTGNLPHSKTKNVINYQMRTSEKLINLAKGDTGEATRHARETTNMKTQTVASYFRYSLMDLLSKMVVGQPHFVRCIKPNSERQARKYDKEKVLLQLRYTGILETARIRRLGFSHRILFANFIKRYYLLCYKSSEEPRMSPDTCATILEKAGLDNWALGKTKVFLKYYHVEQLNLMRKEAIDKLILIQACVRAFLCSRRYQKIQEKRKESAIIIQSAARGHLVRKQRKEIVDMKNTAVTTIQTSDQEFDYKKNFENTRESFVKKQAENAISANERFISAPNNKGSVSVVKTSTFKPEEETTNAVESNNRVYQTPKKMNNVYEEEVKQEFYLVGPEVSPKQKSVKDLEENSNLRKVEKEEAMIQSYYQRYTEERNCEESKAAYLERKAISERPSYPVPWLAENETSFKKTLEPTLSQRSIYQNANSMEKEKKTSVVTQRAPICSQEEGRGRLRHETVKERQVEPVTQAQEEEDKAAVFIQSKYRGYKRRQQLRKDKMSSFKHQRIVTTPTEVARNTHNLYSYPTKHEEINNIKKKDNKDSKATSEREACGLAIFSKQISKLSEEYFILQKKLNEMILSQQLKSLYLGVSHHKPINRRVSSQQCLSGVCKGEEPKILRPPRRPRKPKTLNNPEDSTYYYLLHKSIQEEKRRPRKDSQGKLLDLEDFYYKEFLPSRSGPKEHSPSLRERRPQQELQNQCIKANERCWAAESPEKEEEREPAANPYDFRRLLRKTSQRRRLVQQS

Consider `CCN1CCN(Cc2ccc(NC(=O)c3ccc(C)c(/C=C/c4cnc5[nH]ccc5c4OC)c3)cc2C(F)(F)F)CC1`, for which the inhibition – broadly, the relative decrease from the control value, in per cent – in assay [1] was 3.4%; in [2], -2.6%; in [3] it was 84%.

Turning to `CCN1CCN(Cc2ccc(NC(=O)c3ccc(C)c(Oc4ccnc5[nH]ccc45)c3)cc2C(F)(F)F)CC1`, the inhibition entry in assay [4], in [6] and in assay [8] was “inactive” each time. Besides, the inhibition is -7.1% in assay [5], 17.7% in assay [7], 18.3% in assay [9] and 25.3% in assay [10].
